Data set [1] is described as follows: Cytotoxicity against human fibroblast at 300 uM after 24 hrs by MTT assay. The class given is cell-based. Background: Tetrazolium dyes change colour on reduction, which living cells bring about.
For data set [2], the system named is Oryza sativa. As to the kind of experiment: Inhibition of rice alpha-glucosidase at 0.1 mM.
Data set [3] relates to Glucosylceramide synthase (Homo sapiens). Description: Inhibition of glucosylceramide synthase in human A549 cells at 250 uM after 35 mins by fluorescence-coupled HPLC analysis.
Data set [4] in a line: Dissociation constant, pKa of the compound. The class given is physicochemical.
Data set [5] has as its target T1, Beta-galactosidase (Bos taurus) (UniProt Q58D55).
T1 sequence (whole entry): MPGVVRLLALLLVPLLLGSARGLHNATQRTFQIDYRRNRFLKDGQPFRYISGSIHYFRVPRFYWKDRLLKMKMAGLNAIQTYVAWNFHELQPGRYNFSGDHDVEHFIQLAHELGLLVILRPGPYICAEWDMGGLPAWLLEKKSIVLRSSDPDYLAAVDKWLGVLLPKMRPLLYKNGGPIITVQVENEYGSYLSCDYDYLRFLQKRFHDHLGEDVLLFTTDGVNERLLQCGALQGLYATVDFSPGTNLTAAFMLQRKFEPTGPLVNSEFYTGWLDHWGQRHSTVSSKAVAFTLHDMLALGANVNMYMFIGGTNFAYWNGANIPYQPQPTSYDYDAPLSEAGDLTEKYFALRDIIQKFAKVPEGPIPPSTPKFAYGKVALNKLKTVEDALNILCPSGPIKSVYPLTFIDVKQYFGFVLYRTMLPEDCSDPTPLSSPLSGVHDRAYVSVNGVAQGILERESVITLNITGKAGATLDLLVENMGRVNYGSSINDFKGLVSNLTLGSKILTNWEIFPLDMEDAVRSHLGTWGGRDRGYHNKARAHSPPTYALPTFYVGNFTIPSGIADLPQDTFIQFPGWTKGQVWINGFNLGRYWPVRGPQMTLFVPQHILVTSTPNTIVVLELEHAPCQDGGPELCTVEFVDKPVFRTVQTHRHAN
As to the kind of experiment: Inhibition of bovine liver beta-galactosidase at 0.1 mM.

For data set [6], the target named is T2, Lysosomal acid glucosylceramidase (Homo sapiens) (UniProt P04062).
T2 sequence (whole entry): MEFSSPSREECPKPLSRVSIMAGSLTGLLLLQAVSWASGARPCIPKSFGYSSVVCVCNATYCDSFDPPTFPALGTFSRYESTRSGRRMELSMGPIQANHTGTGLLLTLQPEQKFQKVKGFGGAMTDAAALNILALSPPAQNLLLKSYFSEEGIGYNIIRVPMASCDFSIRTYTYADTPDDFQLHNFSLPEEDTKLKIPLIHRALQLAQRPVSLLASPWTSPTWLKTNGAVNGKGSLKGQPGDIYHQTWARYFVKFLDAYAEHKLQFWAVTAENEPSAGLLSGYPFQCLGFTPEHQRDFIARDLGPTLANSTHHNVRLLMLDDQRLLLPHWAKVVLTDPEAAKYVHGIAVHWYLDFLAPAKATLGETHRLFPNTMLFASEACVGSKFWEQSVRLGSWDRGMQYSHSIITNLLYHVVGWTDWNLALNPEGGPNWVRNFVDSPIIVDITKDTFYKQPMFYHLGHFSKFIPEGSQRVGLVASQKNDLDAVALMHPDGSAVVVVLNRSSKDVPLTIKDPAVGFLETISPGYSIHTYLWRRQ
Description: Inhibition of beta-glucocerebrosidase in human fibroblast at 50 uM after 24 hrs by fluorescence assay. In outline: (§1)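 Wild-type human fibroblasts exposed to compound for 24 h (10, 20 or 50 μM, as listed) with 5 mM substrate. Cellular GCase activity then measured.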

In data set [7] the target is T3, Lysosomal acid glucosylceramidase (Homo sapiens, UniProt P04062).
T3 sequence (P04062 whole entry): T2 sequence (whole entry)
As to the kind of experiment: Inhibition of recombinant beta-glucocerebrosidase at pH 7.4 after 10 mins by fluorimetry.

In data set [8] the target is T3, Lysosomal acid glucosylceramidase. Description: Inhibition of recombinant beta-glucocerebrosidase at pH 5.2 after 10 mins by fluorimetry.
For data set [9] the target is unchanged. As to the kind of experiment: Inhibition of recombinant beta-glucocerebrosidase after 10 mins by fluorimetry. The method in brief: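 Imiglucerase (0.1 mg/mL stock) in McIlvaine buffer, pH 5.2 or 7.4, with 0.2% sodium taurocholate and 0.1% Triton X-100. Preincubated 30 min at 37 °C with or without inhibitor. Then 4 mM 4-methylumbelliferyl-β-D-glucopyranoside added for 10 min at 37 °C. Stopped with glycine/NaOH pH 10.6; 4-MU read at ex 355/em 460 nm. IC50 from % activity vs log[I], at least five concentrations.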

Data set [10] has as its system Oryza sativa. Description: Inhibition of rice alpha-galactosidase at 0.1 mM.
The subject of another data set is Prunus dulcis. As to the kind of experiment: Inhibition of sweet almond beta-glucosidase at 0.1 mM.
For another data set, the system named is Saccharomyces cerevisiae. Description: Inhibition of yeast alpha-glucosidase at 0.1 mM.
Data set [11] concerns the target T3, Lysosomal acid glucosylceramidase. As to the kind of experiment: Competitive inhibition of beta-glucocerebrosidase at pH 5.2 by Lineweaver-Burke plot analysis.
Data set [12] has as its target T2, Lysosomal acid glucosylceramidase (Homo sapiens). Description: Binding affinity to recombinant beta-glucocerebrosidase assessed as enzymatic activity at 100 uM after 20 mins by thermal stabilization assay relative to control.
Data set [13] has the same target. Description: Binding affinity to recombinant beta-glucocerebrosidase assessed as enzymatic activity at 150 uM after 40 mins by thermal stabilization assay relative to control.
For data set [14] the target is unchanged. As to the kind of experiment: Binding affinity to recombinant beta-glucocerebrosidase assessed as enzymatic activity at 50 uM after 60 mins by thermal stabilization assay relative to control.
The target is the same in data set [15]. As to the kind of experiment: Binding affinity to recombinant beta-glucocerebrosidase assessed as enzymatic activity at 100 uM after 40 mins by thermal stabilization assay relative to control.
The target is the same in data set [16]. As to the kind of experiment: Binding affinity to recombinant beta-glucocerebrosidase assessed as enzymatic activity at 150 uM after 20 mins by thermal stabilization assay relative to control.
The target is the same in data set [17]. Description: Binding affinity to recombinant beta-glucocerebrosidase assessed as enzymatic activity at 50 uM after 40 mins by thermal stabilization assay relative to control.
The target is the same in data set [18]. Description: Binding affinity to recombinant beta-glucocerebrosidase assessed as enzymatic activity at 50 uM after 20 mins by thermal stabilization assay relative to control.
Data set [19] has the same target. Description: Binding affinity to recombinant beta-glucocerebrosidase assessed as enzymatic activity at 100 uM after 60 mins by thermal stabilization assay relative to control.
Data set [20] has the same target. As to the kind of experiment: Binding affinity to recombinant beta-glucocerebrosidase assessed as enzymatic activity at 150 uM after 60 mins by thermal stabilization assay relative to control.
The target is the same in data set [21]. As to the kind of experiment: Inhibition of beta-glucocerebrosidase in human fibroblast at 10 uM after 24 hrs by fluorescence assay. In outline: as §1
Data set [22] has the same target. As to the kind of experiment: Inhibition of beta-glucocerebrosidase in human fibroblast at 20 uM after 24 hrs by fluorescence assay. In outline:
as §1

A short description of data set [23]: Cytotoxicity against human fibroblast after 24 hrs by MTT assay. The class given is cell-based. The following applies: human fibroblasts.
Data set [24] can be described thus: Selectivity index, ratio of CC50 for human fibroblast to Ki for beta-glucocerebrosidase.

Activity calls are given as the source filed them. No cut-off for these calls is given here. Where only a bound is given, the exact number is not on record here.

This is an account of results in ChEMBL document CHEMBL1155442, “Click chemistry approach to new N-substituted aminocyclitols as potential pharmacological chaperones for Gaucher disease” (J Med Chem, 2010).

As a reminder, the inhibition is the relative decrease from the control value, in per cent. By pKa is commonly meant the pH at which an ionisable group is half protonated. A higher pKa goes with a group that holds its proton tightly. In general, IC50 refers to the midpoint of a concentration-inhibition curve. In general, Ki refers to a measure of affinity in units of concentration, obtained from inhibition or displacement. Low values mean tighter binding, high ones weaker binding. What is called CC50 is the concentration that lowers cell viability or growth by half. Low values mean harm at low concentration, high ones better tolerance by the cells.

`CCCCCCn1cc(CCCN[C@H]2[C@H](O)[C@@H](O)[C@H](O)[C@@H](O)[C@@H]2O)nn1`: in data set [1], the Activity entry is “Non-toxic”. Besides, the inhibition entry (in the data set with Oryza sativa [2]; in data set [5]; in the data set with Oryza sativa [10]; with Prunus dulcis; in the data set on Saccharomyces cerevisiae) was “inactive” each time. Besides, the inhibition in [3] was 30%; in data set [6], below 5%. Moreover, the pKa in data set [4] is 10.4. Also, the IC50 was 44.6 µM in [7], 257 µM in data set [8] and 257 µM in data set [9].
Take `CCCCCCCCCCCn1cc(CCN[C@H]2[C@H](O)[C@@H](O)[C@H](O)[C@@H](O)[C@@H]2O)nn1`: affinity in data set [11] was put at a Ki of 20.2 µM. Besides, the Activity result in data set [1] is on record as “Non-toxic”. Besides, the inhibition result (with Oryza sativa [2]; in data set [5]; with Oryza sativa [10]; in the data set on Prunus dulcis; in the data set on Saccharomyces cerevisiae) was “inactive” throughout. The values for the inhibition in data set [3] and in data set [6] were 30% and 50%, respectively. The compound also returned a pKa in data set [4] of 9.1. For the same compound, the fold change (FC) in data set [12] worked out at 2.55; in [13], 4.79; in data set [14] it was 9.63; in data set [15], 6.7; in [16], 2.5; in [17], 5.98. Further, the fold change (FC) turned out to be 2.43 in data set [18], 11.6 in [19] and 5.3 in data set [20]. The IC50 in [7] is 4.9 µM; in [8], 25.4 µM; in [9], 25.7 µM.
Consider `CCCCCCCCCCCCCCn1cc(CN[C@H]2[C@H](O)[C@@H](O)[C@H](O)[C@@H](O)[C@@H]2O)nn1`, for which affinity in [11] was put at a Ki of 0.08 µM. For the same compound, the inhibition result (in the data set with Oryza sativa [2]; in data set [5]; with Oryza sativa [10]; in the data set on Prunus dulcis; in the data set with Saccharomyces cerevisiae) was “inactive” each time. This compound had a pKa in data set [4] of 7.7. The fold change (FC) in data set [12] was determined as 2.88; in [13] it was 5.91; in data set [14], 13.8; in [15], 7.48; in data set [16] it was 2.67; in data set [17] it was 7.86. Besides, the fold change (FC) stood at 2.82 in [18], 13.2 in [19] and 9.4 in [20]. Further, the inhibition was 93% in data set [21], “Toxic” in data set [22] and “Toxic” in data set [6]. The CC50 at 24 h in [23] was found to be 19 µM. Besides, the IC50 in data set [7] was 0.1 µM; in data set [8], 0.09 µM; in [9], 0.0891 µM. Moreover, the “Selectivity Index” value in data set [24] stood at 237.
In data set [11], `CCCCCCCCn1cc(CCCN[C@H]2[C@H](O)[C@@H](O)[C@H](O)[C@@H](O)[C@@H]2O)nn1` had a Ki of 19.9 µM. For the same compound, the inhibition result (in the data set on Oryza sativa [2]; in data set [5]; in the data set on Oryza sativa [10]; in the data set on Prunus dulcis; in the data set with Saccharomyces cerevisiae) was “inactive” in each case. Moreover, the pKa in [4] is 9.4. The inhibition in data set [6] was determined as 40%. The compound further returned a CC50 at 24 h in data set [23] of 97 µM. Besides, the values for the IC50 in data set [7], in data set [8] and in data set [9] were 18.2 µM, 35.4 µM and 35.5 µM, respectively.
